Experimental findings from ChEMBL document CHEMBL3822447, “4-(1,2-diarylbut-1-en-1-yl)isobutyranilide derivatives as inhibitors of topoisomerase II” (2016) are described below.

As a reminder, the GI50 is the concentration that inhibits growth by half.

Active and inactive are the calls of the source. No cut-off for these calls is given here.

The test system of assay [1] is MCF7. In words: Cytotoxicity against human MCF7 cells assessed as cell growth inhibition after 72 hrs by trypan blue assay. The conditions noted are these: MCF7, 72 h. The class given is functional. The method in brief:
(§1)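 HeLa (F-12 HAM) and MCF-7 (DMEM) kept in medium with 10% heat-inactivated FCS plus antibiotics; 4-5×10^4 cells/well seeded, compounds added after 24 h at various concentrations, then 72 h more. Viable cells counted by trypan blue; GI50 is the concentration giving 50% fewer cells than control. Mean ± SD from at least three independent experiments.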

For assay [2], the system named is A2780. In words: Cytotoxicity against human A2780 cells assessed as cell growth inhibition after 72 hrs by MTS assay. Format: functional. The following applies: A2780, 72 h. The method in brief:
(§2)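 Cells grown in RPMI1640 with 10% FBS and 2 mM glutamine at 37°C, 5% CO2; plated at 15 000 cells/mL, treated with compounds 72 h after plating, and survival read by MTS after a further 72 h; dose-response curves plotted.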
In general terms: Tetrazolium assays rely on reduction of a dye to a coloured formazan, in cell work by metabolically active cells.

Assay [3] relates to HeLa. In words: Cytotoxicity against human HeLa cells assessed as cell growth inhibition after 72 hrs by trypan blue assay. The class given is functional. The method in brief:
as §1

Assay [4] in a line: Cytotoxicity against human OVCAR5 cells assessed as cell growth inhibition after 72 hrs by MTS assay. Format: functional. The conditions noted are these: OVCAR-5, 72 h. The method in brief: as §2
The target in assay [5] is DNA topoisomerase 2-alpha (Homo sapiens) (UniProt P11388). In words: Inhibition of human recombinant topoisomerase 2 alpha-mediated relaxation of supercoiled pBR322 plasmid DNA at 50 uM after 60 mins by electrophoretic analysis. The method, boiled down: (§3)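 Relaxation assay: 0.25 µg supercoiled pBR322 incubated with 1U human recombinant topoisomerase IIα and compound for 60 min at 37°C; m-AMSA reference at 10 µM. Stopped with SDS stop buffer plus 50 µg/mL proteinase K for 30 min at 37°C, run on 1% agarose, then stained with 1 µg/mL ethidium bromide in TAE.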

Assay [6] has the same target. In words: Poisoning activity at human recombinant topoisomerase 2 alpha using supercoiled pBR322 plasmid DNA as substrate assessed as stabilization of covalent DNA-enzyme complex at 50 uM after 60 mins by electrophoretic analysis. The method, boiled down: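 Cleavage assay: 0.25 µg supercoiled pBR322 with 10 U human recombinant topoisomerase IIα and compound, 60 min at 37°C. Stopped with SDS buffer and 50 µg/mL proteinase K for 30 min at 37°C, then resolved on 1% agarose containing 0.5 µg/mL ethidium bromide in TBE, with UV imaging.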

Assay [7] concerns HeLa. In words: Induction of mitochondrial membrane depolarization in human HeLa cells at 10 uM after 28 hrs by JC-1 staining-based flow cytometric analysis (reference value: 4%). Format: functional. The method in brief: (§4)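 HeLa cells (2.0 x 10^5) seeded, compound added after 24 h, then incubated 28 h. Cells loaded with JC-1 working solution for 30 min at 37°C, washed twice and read in assay buffer by flow cytometry. Loss of red aggregate fluorescence scored as depolarized (JC-1 monomer) cells.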

For assay [8], the system named is HeLa. Kind of assay: Induction of mitochondrial membrane depolarization in human HeLa cells at 25 uM after 28 hrs by JC-1 staining-based flow cytometric analysis (reference value: 4%). Format: functional. The method in brief:
as §4

For assay [9], the system named is HeLa. In words: Induction of apoptosis in human HeLa cells assessed as late apoptotic cells at 50 uM after 28 hrs by annexin V/FITC/propidium iodide staining-based flow cytometry (reference value: 1.2%). The class given is functional.
The subject of assay [10] is HeLa. Kind of assay: Induction of apoptosis in human HeLa cells assessed as viable cells at 50 uM after 28 hrs by annexin V/FITC/propidium iodide staining-based flow cytometry (reference value: 95.3%). Format: functional. The following applies: read-out: Activity. (In general: A flow cytometer gives signals particle by particle.)
In assay [11] the test system is HeLa. Kind of assay: Induction of apoptosis in human HeLa cells assessed as early apoptotic cells at 50 uM after 28 hrs by annexin V/FITC/propidium iodide staining-based flow cytometry (reference value: 2.6%). The class given is functional.
For assay [12], the target named is DNA topoisomerase 2-alpha (Homo sapiens) (UniProt P11388). Kind of assay: Inhibition of human recombinant topoisomerase 2 alpha-mediated relaxation of supercoiled pBR322 plasmid DNA at 50 to 100 uM after 60 mins by electrophoretic analysis. The method, boiled down: as §3
Assay [13] concerns HeLa. Kind of assay: Induction of mitochondrial membrane depolarization in human HeLa cells after 28 hrs by JC-1 staining-based flow cytometric analysis. The class given is functional, cell-based. The method in brief: as §4
In assay [14] the test system is HeLa. In words: Induction of apoptosis in human HeLa cells assessed as dead cells at 50 uM after 28 hrs by annexin V/FITC/propidium iodide staining-based flow cytometry (reference value: 1%). The class given is functional. The method, boiled down: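 HeLa cells (2.0 x 10^5 per plate) seeded, grown 24 h in F-12 [HAM] with 10% heat-inactivated fetal calf serum, then exposed to test agent in complete medium for 28 h at 37 °C, 5% CO2. Cells were resuspended at 10^6 cells/mL in binding buffer and stained with annexin V-FITC plus propidium iodide for 15 min in the dark at room temperature. Read by flow cytometry.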

DNA topoisomerase 2-alpha (Homo sapiens), sequence (P11388 whole entry): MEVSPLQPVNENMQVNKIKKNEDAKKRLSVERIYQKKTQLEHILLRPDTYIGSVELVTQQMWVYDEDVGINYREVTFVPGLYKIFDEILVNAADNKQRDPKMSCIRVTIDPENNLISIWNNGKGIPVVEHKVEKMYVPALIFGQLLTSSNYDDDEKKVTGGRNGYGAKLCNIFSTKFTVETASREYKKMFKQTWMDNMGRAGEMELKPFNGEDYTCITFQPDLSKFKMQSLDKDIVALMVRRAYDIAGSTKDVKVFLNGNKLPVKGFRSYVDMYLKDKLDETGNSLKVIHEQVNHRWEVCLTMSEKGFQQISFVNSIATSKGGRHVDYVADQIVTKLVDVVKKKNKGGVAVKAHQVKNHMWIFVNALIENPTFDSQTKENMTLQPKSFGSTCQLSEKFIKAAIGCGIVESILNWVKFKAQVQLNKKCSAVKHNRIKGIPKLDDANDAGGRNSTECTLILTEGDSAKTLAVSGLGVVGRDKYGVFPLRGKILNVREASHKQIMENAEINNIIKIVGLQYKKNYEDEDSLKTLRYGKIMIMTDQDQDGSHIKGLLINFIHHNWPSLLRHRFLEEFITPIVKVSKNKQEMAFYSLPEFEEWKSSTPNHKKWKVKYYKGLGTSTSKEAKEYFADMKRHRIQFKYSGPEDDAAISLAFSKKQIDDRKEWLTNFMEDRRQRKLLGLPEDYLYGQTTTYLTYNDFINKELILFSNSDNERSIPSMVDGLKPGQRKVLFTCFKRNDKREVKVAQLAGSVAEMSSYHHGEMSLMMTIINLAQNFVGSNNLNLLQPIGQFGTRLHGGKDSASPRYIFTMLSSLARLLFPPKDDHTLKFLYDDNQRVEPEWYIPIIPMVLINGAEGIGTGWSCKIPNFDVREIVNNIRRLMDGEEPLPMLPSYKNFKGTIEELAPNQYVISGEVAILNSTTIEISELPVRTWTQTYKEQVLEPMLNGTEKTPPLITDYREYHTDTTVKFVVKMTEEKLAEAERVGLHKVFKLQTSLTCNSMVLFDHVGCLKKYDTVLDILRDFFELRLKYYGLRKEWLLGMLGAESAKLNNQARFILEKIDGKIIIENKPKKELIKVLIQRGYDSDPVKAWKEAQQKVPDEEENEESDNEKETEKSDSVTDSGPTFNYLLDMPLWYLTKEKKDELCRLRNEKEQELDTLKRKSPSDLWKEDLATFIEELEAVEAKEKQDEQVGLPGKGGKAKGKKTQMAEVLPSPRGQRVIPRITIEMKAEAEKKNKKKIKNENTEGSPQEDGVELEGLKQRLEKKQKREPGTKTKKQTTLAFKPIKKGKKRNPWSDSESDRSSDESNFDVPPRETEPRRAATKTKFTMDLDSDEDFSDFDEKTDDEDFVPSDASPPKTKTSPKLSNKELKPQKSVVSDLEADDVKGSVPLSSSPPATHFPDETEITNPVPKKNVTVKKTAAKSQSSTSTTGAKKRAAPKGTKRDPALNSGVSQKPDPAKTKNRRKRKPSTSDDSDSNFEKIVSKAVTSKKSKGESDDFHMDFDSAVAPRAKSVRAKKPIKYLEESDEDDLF

For the compound `CC/C(=C(/c1ccc(O)cc1)c1ccc(NC(=O)C(C)C)cc1)c1ccccc1`, the GI50 in [1] was 16.4 µM; in assay [2], 32.6 µM; in assay [3], 9.9 µM; in [4], greater than 50 µM.
Taken in the same sequence, the figures for `CC/C(=C(\c1ccc(O)cc1)c1ccc(NC(=O)C(C)C)cc1)c1ccccc1` were 14.7 µM, 34 µM, 9.9 µM and 42 µM.
Turning to `CC/C(=C(/c1ccccc1)c1ccc(NC(=O)C(C)C)cc1)c1ccc(O)cc1`, the GI50 came out at 8.5 µM in [1], 4.6 µM in assay [2], 5.1 µM in [3] and 12.1 µM in assay [4]. Further, the inhibition result in assay [5] was “Active”.
Turning to `CC/C(=C(/c1ccc(NC(=O)C(C)C)cc1)c1ccc(OC)cc1)c1ccc(OCc2ccccc2)cc1`, the GI50 in [1] is 29 µM; in assay [2], greater than 50 µM; in [3] it was 4.2 µM; in assay [4], greater than 50 µM.
As for `CC/C(=C(\c1ccc(NC(=O)C(C)C)cc1)c1ccc(OC)cc1)c1ccc(OCc2ccccc2)cc1`, the GI50 in assay [1] was greater than 30 µM; in assay [2] it was greater than 50 µM; in [3], greater than 30 µM; in [4], greater than 50 µM.
With `CC/C(=C(\c1ccccc1)c1ccc(NC(=O)C(C)C)cc1)c1ccc(Cl)cc1Cl`, the GI50 in [1] was 8.3 µM; in [2], 8.4 µM; in [3], 3.3 µM; in assay [4], greater than 50 µM. Further, the outcome in assay [6] was Active.
`CC/C(=C(\c1ccccc1)c1ccc(NC(=O)C(C)C)cc1)c1ccc(O)cc1`: the GI50 in assay [1] amounted to 8.1 µM; in assay [2], 3.7 µM; in assay [3] it was 3.8 µM; in assay [4], 8.7 µM.
For `CC/C(=C(\c1ccccc1)c1ccc(N)cc1)c1ccccc1`, the GI50 was greater than 30 µM in assay [1], greater than 50 µM in assay [2], greater than 30 µM in [3] and greater than 50 µM in [4].
On to `CC/C(=C(/c1ccc(NC(=O)C(C)C)cc1)c1ccc(OC)cc1)c1ccc(O)cc1`, for which the GI50 in assay [1] turned out to be 13.6 µM; in assay [2] it was 13.6 µM; in assay [3], 5.8 µM; in assay [4], 29.3 µM. The inhibition result in [5] is “Active”.
In the case of `CC/C(=C(\c1ccccc1)c1ccc(NC(=O)C(C)C)cc1)c1ccc(OCc2ccccc2)cc1`, the GI50 is greater than 30 µM in assay [1], 8.8 µM in assay [2], 10.2 µM in assay [3] and greater than 50 µM in assay [4].
As for `CC/C(=C(\c1ccc(NC(=O)C(C)C)cc1)c1ccc(OC)cc1)c1ccc(Cl)cc1Cl`, the GI50 in [1] is 13.2 µM; in assay [2] it was 8.2 µM; in assay [3], 5.5 µM; in assay [4], greater than 50 µM.
The like results for `CC/C(=C(/c1ccc(NC(=O)C(C)C)cc1)c1ccc(OC)cc1)c1ccccc1` were, in that order, greater than 30 µM, greater than 50 µM, greater than 30 µM and greater than 50 µM.
The like results for `CC/C(=C(/c1ccccc1)c1ccc(NC(=O)C(C)C)cc1)c1ccccc1` were, in that order, greater than 30 µM, 31.6 µM, 28.1 µM and greater than 50 µM.
Taken in the same sequence, the figures for `CC/C(=C(/c1ccccc1)c1ccc(NC(=O)C(C)C)cc1)c1ccc(Cl)cc1Cl` were 17.5 µM, greater than 50 µM, 8.2 µM and greater than 50 µM.
On to `CC/C(=C(\c1ccccc1)c1ccc(NC(=O)C(C)C)cc1)c1ccccc1`, for which the GI50 was greater than 30 µM in assay [1], greater than 50 µM in assay [2], greater than 30 µM in assay [3] and greater than 50 µM in [4].
For `CC/C(=C(\c1ccc(O)cc1)c1ccc(NC(=O)C(C)C)cc1)c1ccc(Cl)cc1Cl`, the GI50 in assay [1] was 12.5 µM; in assay [2], 15.7 µM; in assay [3], 8.7 µM; in assay [4], 28.8 µM.
The like results for `CC/C(=C(\c1ccc(NC(=O)C(C)C)cc1)c1ccc(OC)cc1)c1ccccc1` were, in that order, 27.9 µM, 17.4 µM, 10.1 µM and greater than 50 µM.
The like results for `CC/C(=C(\c1ccc(NC(=O)C(C)C)cc1)c1ccc(OC)cc1)c1ccc(O)cc1` were, in that order, 9 µM, 5.7 µM, 3.7 µM and 23.6 µM.
With `CC/C(=C(/c1ccc(O)cc1)c1ccc(NC(=O)C(C)C)cc1)c1ccc(Cl)cc1Cl`, the GI50 stood at 26.6 µM in [1], 28.1 µM in assay [2], 20.3 µM in assay [3] and 32.3 µM in [4].
In the case of `CC/C(=C(/c1ccccc1)c1ccc(NC(=O)C(C)C)cc1)c1ccc(OCc2ccccc2)cc1`, the GI50 is greater than 30 µM in assay [1], greater than 50 µM in assay [2], greater than 30 µM in [3] and greater than 50 µM in assay [4].
Turning to `CC/C(=C(\c1ccccc1)c1ccc(OCCN(C)C)cc1)c1ccccc1` [TAMOXIFEN], the Activity in [7] is 3.9%; in assay [8], 26.2%; in assay [9] it was 28%; in assay [11], 29.9%; in [13], “Dose-dependent effect”; in [14], 2.7%. Moreover, the 50% growth inhibitory concentration (GI50) in assay [1] came to 6.5 µM; in assay [2] it was 30.3 µM; in assay [3], 12 µM; in assay [4] it was 32 µM. The viability at 50 µM in [10] turned out to be 39.4%. Also, in assay [12], the inhibition result was “inactive”.
